Experimental data published in ChEMBL document CHEMBL2429727, “Syntheses, biological evaluation and SAR of ingenol mebutate analogues for treatment of actinic keratosis and non-melanoma skin cancer” (Bioorg Med Chem Lett, 2013).

What was measured:
[1] = Induction of oxidative burst in polymorphonuclear leukocytes (unknown origin) isolated from buffy coat after 40 mins by fluorescence assay; type: functional, cell-based
Summary of the method: (§1)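 PMN isolated and purified from fresh buffy coats, then incubated 40 min at ambient temperature with titrated compound (top concentration 10 µM) premixed with hydroethidine. Respiratory burst read as fluorescence in relative light units, emission 579 nm, excitation 485 nm. EC50 and Emax are expressed relative to the maximum effect of the ingenol mebutate reference.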

[2] = Induction of oxidative burst in polymorphonuclear leukocytes (unknown origin) isolated from buffy coat at 10 uM after 40 mins by fluorescence assay relative to ingenol mebutate; type: functional; summary of the method: as §1
Keratinocyte [3] = experiment: Induction of TNFalpha release in human primary epidermal keratinocytes after 6 hrs relative to ingenol mebutate; type: functional
Summary of the method: (§2)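 Human adult log-phase primary epidermal keratinocytes subcultured at 10,000 cells/well. Incubated with titrated compound for 6 h at 37 °C in humidified 95% air/5% CO2. Secreted cytokines quantified on 4-spot cytokine plates. EC50 is the concentration giving 50% of the maximum effect of the ingenol mebutate reference. Emax is maximal response relative to that reference.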

Keratinocyte [4] = experiment: Induction of TNFalpha release in human primary epidermal keratinocytes after 6 hrs; type: functional, cell-based; summary of the method: as §2
[5] = Induction of necrosis in human HeLa cells after 30 mins by resazurin assay; type: cell-based; conditions: read-out: LC50
Summary of the method: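 HeLa cells exposed to increasing ester concentrations up to 400 µM for 30 min at 37 °C. Remaining metabolic activity then read with a resazurin-based dye. LC50 is the concentration causing 50% loss of metabolic activity.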

Keratinocyte [6] = experiment: Induction of IL-8 release in human primary epidermal keratinocytes after 6 hrs by HTRF assay relative to ingenol mebutate; type: functional
[7] = Chemical stability of the compound in aqueous buffer assessed as drug recovery after 16 hrs at pH 7.4 by HPLC analysis; type: physicochemical; conditions: read-out: Drug recovery
Summary of the method: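 DMSO stock diluted with pre-heated (37 °C) aqueous buffer pH 7.4 to at most 30% v/v organic content, then shaken. Held in the HPLC autosampler at 37 °C, first injected within 5 min, then injected repeatedly over 16 h. Recovery taken from the fall in compound peak area, UV detection normally at 270 nm.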

Keratinocyte [8] = experiment: Induction of IL-8 release in human primary epidermal keratinocytes after 6 hrs by HTRF assay; type: functional, cell-based

| SMILES | EC50 [1] | Emax at 10 µM [2] | Emax (Keratinocyte [3]) | EC50 (Keratinocyte [4]) | CC50 at 0.5 h [5] | Emax (Keratinocyte [6]) | remaining at 16 h [7] | EC50 (Keratinocyte [8]) |
| --- | --- | --- | --- | --- | --- | --- | --- | --- |
| C=C(CC)C(=O)O[C@H]1C(C)=C[C@]23C(=O)[C@@H](C=C(CO)[C@@H](O)[C@]12O)[C@H]1[C@@H](C[C@H]3C)C1(C)C | 5.2 nM | 102% | 101% | 29 nM | 129 µM | 100% | 30% | 21 nM |
| CC#CC(=O)O[C@H]1C(C)=C[C@]23C(=O)[C@@H](C=C(CO)[C@@H](O)[C@]12O)[C@H]1[C@@H](C[C@H]3C)C1(C)C | 17 nM | 112% |  | 10000 nM |  |  | 5% | 10000 nM |
| C/C=C/C(=O)O[C@H]1C(C)=C[C@]23C(=O)[C@@H](C=C(CO)[C@@H](O)[C@]12O)[C@H]1[C@@H](C[C@H]3C)C1(C)C | 9.1 nM | 110% | 91% | 802 nM |  | 93% | 0% | 821 nM |
| CC1=C[C@]23C(=O)[C@@H](C=C(CO)[C@@H](O)[C@]2(O)[C@H]1OC(=O)C1=CCCCC1)[C@H]1[C@@H](C[C@H]3C)C1(C)C | 6.7 nM | 99% | 42% | 10000 nM |  | 45% | 60% | 10000 nM |
| CC1=C[C@]23C(=O)[C@@H](C=C(CO)[C@@H](O)[C@]2(O)[C@H]1OC(=O)c1ccccc1)[C@H]1[C@@H](C[C@H]3C)C1(C)C | 6 nM | 110% | 60% | 88 nM |  | 54% | 30% | 182 nM |
| CC1=C[C@]23C(=O)[C@@H](C=C(CO)[C@@H](O)[C@]2(O)[C@H]1OC(=O)C12C[C@@H]4C[C@@H](C[C@H]1C4)C2)[C@H]1[C@@H](C[C@H]3C)C1(C)C | 8.3 nM | 136% | 55% | 36 nM | 77 µM | 65% | 70% | 27 nM |
| CC1=C[C@]23C(=O)[C@@H](C=C(CO)[C@@H](O)[C@@]24OC(=O)CO[C@@H]14)[C@H]1[C@@H](C[C@H]3C)C1(C)C | 10000 nM |  |  | 10000 nM |  |  | 25% | 10000 nM |
| CO/N=C(/C(=O)O[C@H]1C(C)=C[C@]23C(=O)[C@@H](C=C(CO)[C@@H](O)[C@]12O)[C@H]1[C@@H](C[C@H]3C)C1(C)C)c1ccccc1 | 28 nM | 117% | 47% | 10000 nM |  | 45% | 55% | 10000 nM |
| C/C=C(/C)C(=O)O[C@H]1C(C)=C[C@@]23C(=O)[C@H]([C@H]4[C@@H](C[C@H]2C)C4(C)C)[C@H]2O[C@@]2(CO)[C@@H](O)[C@]13O | 50 nM | 114% | 156% | 367 nM |  | 119% |  | 320 nM |
| CC1=C[C@]23C(=O)[C@@H](C=C(CO)[C@@H](O)[C@]2(O)[C@H]1OC(=O)C(C)C)[C@H]1[C@@H](C[C@H]3C)C1(C)C | 19 nM | 104% | 72% | 112 nM |  | 63% | 30% | 120 nM |
| CC1=C[C@]23C(=O)[C@@H](C=C(CO)[C@@H](O)[C@]2(O)[C@H]1OC(=O)C1CC1)[C@H]1[C@@H](C[C@H]3C)C1(C)C | 26 nM | 112% | 81% | 243 nM |  | 83% | 30% | 256 nM |
| CC1=C[C@]23C(=O)[C@@H](C=C(CO)[C@@H](O)[C@]2(O)[C@H]1OCC(=O)OC(C)(C)C)[C@H]1[C@@H](C[C@H]3C)C1(C)C | 3300 nM | 111% |  | 10000 nM | 311 µM |  | 95% | 10000 nM |
| CC1=C[C@]23C(=O)[C@@H](C=C(CO)[C@@H](O)[C@]2(O)[C@H]1OC(=O)C1CCCC1)[C@H]1[C@@H](C[C@H]3C)C1(C)C | 6.5 nM | 107% | 58% | 65 nM |  | 54% | 30% | 69 nM |
| CCCC(=O)O[C@H]1C(C)=C[C@]23C(=O)[C@@H](C=C(CO)[C@@H](O)[C@]12O)[C@H]1[C@@H](C[C@H]3C)C1(C)C | 25 nM | 88% | 87% | 318 nM |  | 115% | 18% | 313 nM |
| C/C=C(/C)C(=O)O[C@H]1C(C)=C[C@]23C(=O)[C@@H](C=C(CO)[C@@H](OC)[C@]12O)[C@H]1[C@@H](C[C@H]3C)C1(C)C | 281 nM | 119% | 131% | 748 nM |  |  | > 95% | 738 nM |
| CC1=C[C@]23C(=O)[C@@H](C=C(CO)[C@@H](O)[C@@]24OC(=O)O[C@@H]14)[C@H]1[C@@H](C[C@H]3C)C1(C)C | 181 nM | 124% | 112% | 253 nM | 400 µM | 109% |  | 171 nM |
| CC(C)=CC(=O)O[C@H]1C(C)=C[C@]23C(=O)[C@@H](C=C(CO)[C@@H](O)[C@]12O)[C@H]1[C@@H](C[C@H]3C)C1(C)C | 4.3 nM | 109% | 82% | 66 nM | 283 µM | 74% | 55% | 86 nM |
| CC1=C[C@]23C(=O)[C@@H](C=C(CO)[C@@H](O)[C@]2(O)[C@H]1OC(=O)C1CCC1)[C@H]1[C@@H](C[C@H]3C)C1(C)C | 10 nM | 111% | 60% | 450 nM |  | 55% | 10% | 882 nM |
| CC1=C[C@]23C(=O)[C@@H](C=C(CO)[C@@H](O)[C@]2(O)[C@H]1OC(=O)C1CCCCC1)[C@H]1[C@@H](C[C@H]3C)C1(C)C | 6 nM | 104% | 47% | 10000 nM | 112 µM | 43% | 35% | 10000 nM |
| C/C=C(/C)C(=O)O[C@H]1C(C)=C[C@]23C(=O)[C@@H](C=C(COC)[C@@H](O)[C@]12O)[C@H]1[C@@H](C[C@H]3C)C1(C)C | 10000 nM |  |  | 10000 nM | 400 µM |  | 77% | 10000 nM |
| CC1=C[C@]23C(=O)[C@@H](C=C(CO)[C@@H](O)[C@]2(O)[C@H]1O)[C@H]1[C@@H](C[C@H]3C)C1(C)C [INGENOL] | 10000 nM |  |  | 10000 nM | > 400 µM |  | > 95% | 10000 nM |
